Assay results from publication PMC6174986 (Journal of Clinical Pharmacology, 2018).
Read-outs that look alike come from different tables or passages of the source. Blank lines part the entries; values can stand above or below the molecule they belong to.

How the values were obtained:
[1] = Population pharmacokinetic analysis of asunaprevir plasma concentrations; type: in vivo, human
Outline: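 Japanese adults ≥20 y with chronic genotype 1 HCV (compensated cirrhosis allowed), from 2 clinical studies; oral 200 or 600 mg twice-daily tablet or 100 mg twice-daily soft-gel. Plasma by validated LC-MS/MS; below-LLOQ excluded. One-compartment, first-order absorption; log-normal IIV on CL/F, V/F; additive log-scale residual. Backward elimination (P < .001); bootstrap 95% CIs; 5th/95th covariate percentiles versus typical.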

[2] = healthy Japanese volunteers, within the dose range studied; cited from earlier work
[3] = test system: P‐glycoprotein transporter; details: cited from earlier work
[4] = test system: cytochrome P450 (CYP) 3A4; details: cited from earlier work
[5] = test system: CYP2D6; details: asunaprevir; cited from earlier work
[6] = test system: organic anion transporting polypeptide(OATP); details: asunaprevir; cited from earlier work
[7] = mild impairment (Child‐Pugh class A cirrhosis); cited from earlier work
[8] = tablet formulation used in phase 1/2 studies; cited from earlier work
[9] = cited from earlier work
[10] = Population pharmacokinetic analysis of daclatasvir plasma concentrations; type: in vivo, human
Outline: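 Japanese adults ≥ 20 years with chronic HCV genotype 1 (compensated cirrhosis allowed) from 4 clinical studies; oral 10 or 60 mg once daily, with asunaprevir or pegIFN/RBV. Plasma levels by validated LC‑MS/MS; below‑LLOQ samples excluded. Nonlinear mixed‑effects model: log‑normal interindividual variability, log‑transform‑both‑sides residual error, backward covariate elimination (P < .001), bootstrap 95% CIs.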

[11] = cited from earlier work; remark: listed apart in the source
[12] = cited from earlier work; remark: listed apart in the source
[13] = final popPK model, Japanese HCV subjects

Impact of OATP1B1 haplotypes (4 categories) on CL/F ([1]; covariate analysis, Japanese population): did not show statistical significance
CL/F for cirrhotic subjects relative to subjects without cirrhosis ([1]; final model, printed as fold lower): 0.65 fold
Interindividual variability of CL/F ([1]; final popPK model): 41.5%
Interindividual variability of V/F ([1]; final popPK model): 93.4%
Ka (absorption rate constant), θ3 [1, 13]: 0.228 h^‐1
V/F (apparent volume of central compartment), θ2 ([1]; final popPK model, Japanese HCV subjects, phase 2 tablet reference): 75.1 L
Compound: C=C[C@@H]1C[C@]1(NC(=O)[C@@H]1C[C@@H](Oc2ncc(OC)c3ccc(Cl)cc23)CN1C(=O)[C@@H](NC(=O)OC(C)(C)C)C(C)(C)C)C(=O)NS(=O)(=O)C1CC1 [asunaprevir, Asunaprevir]
CL/F at 5th percentile of time‐varying AST compared with the median baseline AST ([1]; final model, AST at last PK sampling point 16 U/L, higher): 1.57 fold
CL/F at 5th percentile of baseline AST relative to median baseline AST of 52 U/L ([1]; final model, baseline AST 22 U/L, higher): 1.67 fold
Dose‐exposure relationship [2]: generally increased dose‐proportionally
Interaction with p‐glycoprotein ([3]; asunaprevir): weak inhibitor
Interaction with CYP3A4 ([4]; asunaprevir): weak inducer and sensitive substrate
Interaction with CYP2D6 [5]: moderate inhibitor
Interaction with OATP‐mediated uptake transport [6]: weak inhibitor and sensitive substrate
Steady‐state exposures [7]: not changed
Food effect [8]: Significant food effects
Observed AUC ([9]; AI447017, phase 2 study, 200‐mg tablet formulation): 2950 ng·h/mL
Observed AUC ([9]; AI447026, phase 3 study, 100‐mg soft‐gel capsule): 2155 ng·h/mL

Compound: COC(=O)N[C@H](C(=O)N1CCC[C@H]1c1nc(-c2ccc(-c3ccc(-c4c[nH]c([C@@H]5CCCN5C(=O)[C@@H](NC(=O)OC)C(C)C)n4)cc3)cc2)c[nH]1)C(C)C [daclatasvir, Daclatasvir]
Interindividual variability of CL/F ([10]; base popPK model): 39.7%
Interindividual variability of V/F ([10]; base popPK model): 40.7%
Effect of cirrhosis status and ALT/AST levels on CL/F ([10]; covariate analysis): not identified as significant covariates
CL/F reduction, women relative to men ([10]; final model): approximately 10%
V/F lower than at median (reference) body weight of 56 kg ([10]; final model, 5th percentile of baseline body weight, 42.8 kg): ~15%
V/F higher than at median (reference) body weight of 56 kg ([10]; final model, 95th percentile of baseline body weight, 78 kg): ~22%
Interindividual variability of CL/F ([10]; final popPK model): 39.4%
Interindividual variability of Ka ([10]; final popPK model): 86.9%
Interindividual variability of V/F ([10]; final popPK model): 38.1%
Random effect CL/F: V/F, ω1,2, covariance (correlation) ([10]; final popPK model): 0.141 (0.941)
Ka (absorption rate constant), θ3 [10, 13]: 0.865 h^‐1
V/F (apparent volume of central compartment), θ2 ([10]; final popPK model, Japanese HCV subjects, reference BBWT 56 kg): 64.2 L
V/F ∼BBWT (baseline body weight) covariate coefficient, θ14 ([10]; final popPK model, reference 56 kg): 0.605
CL/F ∼BCRCL (baseline creatinine clearance) covariate coefficient, θ10 ([10]; final popPK model, reference 86.48 mL/min): 0.235
Dose‐exposure relationship [2]: generally linear
Excreted via feces in an unchanged form [11]: ~88%
Renal elimination [11]: ~7 % of dose
Interaction with P‐glycoprotein transporter ([3]; daclatasvir): substrate and inhibitor
Effects on levels of the sensitive CYP3A probe midazolam in plasma ([4]; daclatasvir): minimal effects
Interaction with CYP3A4 ([4]; daclatasvir): substrate and weak inducer
Association between exposure and degree of hepatic impairment or biochemical/serological markers of liver dysfunction [12]: no obvious association
